In data set [1] the target is T1, Estrogen receptor (Homo sapiens) (UniProt P03372).
T1 sequence (whole entry): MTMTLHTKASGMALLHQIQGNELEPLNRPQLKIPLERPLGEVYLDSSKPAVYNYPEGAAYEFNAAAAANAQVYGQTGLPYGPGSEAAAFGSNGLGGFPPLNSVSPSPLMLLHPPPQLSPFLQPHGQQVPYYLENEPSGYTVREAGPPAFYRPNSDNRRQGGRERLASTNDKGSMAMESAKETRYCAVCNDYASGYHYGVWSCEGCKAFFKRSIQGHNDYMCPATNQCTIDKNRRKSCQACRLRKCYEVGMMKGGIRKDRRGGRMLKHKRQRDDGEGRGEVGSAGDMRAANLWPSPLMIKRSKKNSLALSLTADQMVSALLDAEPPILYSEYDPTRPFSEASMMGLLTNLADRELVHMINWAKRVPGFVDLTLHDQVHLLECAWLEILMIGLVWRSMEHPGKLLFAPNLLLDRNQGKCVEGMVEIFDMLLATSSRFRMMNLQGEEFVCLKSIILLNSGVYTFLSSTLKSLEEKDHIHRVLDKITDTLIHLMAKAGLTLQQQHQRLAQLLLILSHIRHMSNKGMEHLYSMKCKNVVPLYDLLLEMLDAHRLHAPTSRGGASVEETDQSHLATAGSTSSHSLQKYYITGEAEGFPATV
As to the kind of experiment: Inhibition of ER-alpha (unknown origin) transcriptional activity expressed in ER-negative human SKBR3 cells coexpressing ERE assessed as decrease in reporter gene activity at <20 uM after 40 hrs relative to control. It is filed as cell-based. On the set-up: scale not given: the % may be the effect or the level left. Particulars: SK-BR-3. The procedure, abridged:
(§1)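 ER-negative SKBR3 cells cotransfected with 3xERE-TATA-luciferase, RST7-ERα and pCMV-β-gal for normalization. […] Scored as >50% decrease or increase at <20, 20–50 or >50 μM, or <20% change. 4-hydroxytamoxifen as antagonist control. Cell death above 50 μM flagged.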
On the technique in general: In a reporter assay the amount or activity of a reporter protein is the signal.

Data set [2] deals with T1, Estrogen receptor (Homo sapiens). As to the kind of experiment: Inhibition of ER-alpha (unknown origin) transcriptional activity expressed in ER-negative human SKBR3 cells coexpressing ERE assessed as decrease in reporter gene activity at <20 uM after 40 hrs in presence of estradiol relative to control. Format: cell-based. On the set-up: scale not given: the % may be the effect or the level left. The note with it: SK-BR-3. The essentials:
as §1

The target is the same in data set [3]. As to the kind of experiment: Competitive inhibition of ER-alpha (unknown origin)-GRIP1 interaction expressed in human HepG2 cells assessed as decrease in reporter gene activity at <20 uM after 40 hrs relative to control. It is filed as cell-based. On the set-up: scale not given: the % may be the effect or the level left. The procedure, abridged: (§2)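 HepG2 cells transfected with VP16-ERα, Gal4-DBD-fused GRIP1 LxxLL2 peptide and 5xGal4Luc3 reporter. […] Scored as >50% decrease or increase at <20, 20–50 or >50 μM, or <20% change. 4-hydroxytamoxifen as antagonist control. Cell death and precipitation flagged.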

Data set [4] shares this target. As to the kind of experiment: Competitive inhibition of ER-alpha (unknown origin)-GRIP1 interaction expressed in human HepG2 cells assessed as decrease in reporter gene activity at <20 uM after 40 hrs in presence of estradiol relative to control. It is filed as cell-based. The arrangement: scale not given: the % may be the effect or the level left. The procedure, abridged: as §2

A further data set deals with T2, Estrogen receptor (Homo sapiens, UniProt P03372).
T2 sequence (P03372 whole entry): T1 sequence (whole entry)
Kind of data set: Mixed-type inhibition of ER-alpha (unknown origin) expressed in ER-negative human SKBR3 cells coexpressing ERE using estradiol as substrate. It is filed as cell-based, SK-BR-3.

Data set [5] deals with T1, Estrogen receptor (Homo sapiens). Kind of data set: Inhibition of ER-alpha (unknown origin) transcriptional activity expressed in ER-negative human SKBR3 cells coexpressing ERE assessed as change in reporter gene activity after 40 hrs relative to control. On the set-up: concentration or dose not given beside the values. The note with it: SK-BR-3. It is filed as cell-based. The procedure, abridged:
as §1

The target is the same in data set [6]. Kind of data set: Inhibition of ER-alpha (unknown origin) transcriptional activity expressed in ER-negative human SKBR3 cells coexpressing ERE assessed as change in reporter gene activity after 40 hrs in presence of estradiol relative to control. It is filed as cell-based. On the set-up: concentration or dose not given beside the values. The note with it: SK-BR-3. The essentials:
as §1

Data set [7] has the same target. As to the kind of experiment: Competitive inhibition of ER-alpha (unknown origin)-GRIP1 interaction expressed in human HepG2 cells assessed as decrease in reporter gene activity at >50 uM after 40 hrs relative to control. On the set-up: scale not given: the % may be the effect or the level left. Format: cell-based. The essentials:
as §2

The test system of data set [8] is HepG2. Kind of data set: Cytotoxicity against human HepG2 cells expressing ER-alpha coexpressing GRIP1 assessed as cell death at >50 uM. It is filed as cell-based. The essentials: as §2
Data set [9] has as its target T1, Estrogen receptor (Homo sapiens). As to the kind of experiment: Competitive inhibition of ER-alpha (unknown origin)-GRIP1 interaction expressed in human HepG2 cells assessed as change in reporter gene activity after 40 hrs in presence of estradiol relative to control. Format: cell-based. The arrangement: concentration or dose not given beside the values. The procedure, abridged:
as §2

Data set [10] relates to HepG2. Kind of data set: Cytotoxicity against human HepG2 cells expressing ER-alpha coexpressing GRIP1 assessed as cell death at >50 uM in presence of estradiol. Format: cell-based. The procedure, abridged:
as §2

For data set [11], the target named is T1, Estrogen receptor (Homo sapiens). Kind of data set: Inhibition of ER-alpha (unknown origin) transcriptional activity expressed in ER-negative human SKBR3 cells coexpressing ERE assessed as increase in reporter gene activity at 20 to 50 uM after 40 hrs relative to control. The note with it: SK-BR-3. The arrangement: scale not given: the % may be the effect or the level left. It is filed as cell-based. The procedure, abridged: as §1

Data set [12] has the same target. Kind of data set: Competitive inhibition of ER-alpha (unknown origin)-GRIP1 interaction expressed in human HepG2 cells assessed as decrease in reporter gene activity at less than 20 uM after 40 hrs relative to control. On the set-up: scale not given: the % may be the effect or the level left.

What is called IC50 is the midpoint of a concentration-inhibition curve.

As to `CCOC(=O)COc1ccc(-c2ccc(OCCN(C)C)cc2)cc1CC1CCCCC1`, the Activity in data set [1], in data set [2], in data set [3] and in data set [4] was greater than 50% throughout. Moreover, at Estrogen receptor, the IC50 worked out at 12.7 µM.
For the compound `CCOC(=O)COc1ccc(-c2ccc(OCCN(C)C)cc2)cc1Cc1ccc(-c2ccccc2)cc1`, the Activity in [5] is less than 20%; in [6], less than 20%; in data set [7], greater than 50%; in the data set on HepG2 [8] it was “Toxic”; in [9] it was less than 20%; in the data set on HepG2 [10] it was “Toxic”.
With `CCOC(=O)COc1ccc(-c2ccc(OCCN(C)C)c(CC3CCCCC3)c2)cc1`, the Activity in data set [11] is greater than 50%; in data set [6], less than 20%; in [9] it was less than 20%; in data set [12] it was greater than 50%.

The values are drawn from ChEMBL document CHEMBL3108721, “4,4'-Unsymmetrically substituted 3,3'-biphenyl alpha helical proteomimetics as potential coactivator binding inhibitors” (Bioorg Med Chem, 2014).
